Assay outcomes: PubChem BioAssay, several laboratories
Hits are enriched below; roughly 5.5% of the tested compounds scored in any of these assays.
STAT3 act: increases IL-6 driven STAT3 reporter signal; U3A cells, IL-6 STAT3-luciferase reporter, luminescence; 100% = signal with IL-6 EC80 alone; activation (% of control), % at 5.6 µM; 0.91% of 190,000 active; AID 871;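 active = activation above the screen-wide mean of compound activation plus 3 SD, cut at about 130% in these data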;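 also: 0% = background luminescence of wells with medium and substrate only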
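Material: human STAT1-deficient U3A cells with stable STAT3-luciferase reporter / Probe or stimulus: IL-6 stimulus at 33 ng/mL final / Schedule: 1 h compound pre-exposure, 6 h IL-6 stimulation, 37 °C / Technique: luminescence / Read-out basis: percent of IL-6-only median luminescence / Control set: IL-6-only high control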
HSV replic up: increases HSV replication in cells. maximum fold increase. 0.005% of 220,000 active. HSV replication augmentation in cells, fold increase; in the data active = maximum fold increase above about 1.5; tested in PC3 cells
STAT3 inh: STAT3 signaling inhibition. U3A cells, IL-6 STAT3-luciferase reporter, luminescence; host cell line lacks STAT1. inhibition, % at 5.5 µM. 0.89% of 190,000 active. AID 862;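 active = inhibition above the mean inhibition across all screened compounds plus 3 SD, cut at about 44% in these data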;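 also: 0% = DMSO only wells and 100% = 100 µM nifuroxazide control wells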
STAT1 act: STAT1 signaling activation. activation (% of control), % at 5.5 µM. NIH 3T3 STAT1-luciferase reporter, IFN-gamma, luminescence; 100% = IFN-gamma alone, no compound. 2.6% of 200,000 active;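 active = activation above the screen-wide mean activation plus 3 SD, cut at about 130% in these data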;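 also: raw ratio to IFN-gamma control signal so 100% means no change and 0% no light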
STAT1 blocker: reduces IFN-gamma driven STAT1 reporter signal. 0.35% of 200,000 active. NIH 3T3 STAT1-luciferase reporter, luminescence. AID 920. inhibition, % at 5.5 µM;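 active = inhibition above a set limit, the mean inhibition across all tested compounds plus 3 SD, cut at about 34% in these data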;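 also: 0% = IFN-gamma with DMSO and 100% = IFN-gamma with 300 µM nifuroxazide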
KCC2 mod: modulators of human KCC2 chloride dependent transport; KCC2 cells, thallium flux FluoZin-2 fluorescence; B-score of Tl+ flux slope (higher = more flux/activation; lower = inhibition) at 10 µM; AID 1456; Q9H2X9; 2.2% of 190,000 active;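 active = thallium flux slope and its plate-corrected score both differing from the plate sample mean at a set confidence after two filtering rounds, in either direction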;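 also: slope of fluorescence scaled to starting intensity during 10 to 20 s after thallium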
Target sequence (Q9H2X9 whole entry, looked up): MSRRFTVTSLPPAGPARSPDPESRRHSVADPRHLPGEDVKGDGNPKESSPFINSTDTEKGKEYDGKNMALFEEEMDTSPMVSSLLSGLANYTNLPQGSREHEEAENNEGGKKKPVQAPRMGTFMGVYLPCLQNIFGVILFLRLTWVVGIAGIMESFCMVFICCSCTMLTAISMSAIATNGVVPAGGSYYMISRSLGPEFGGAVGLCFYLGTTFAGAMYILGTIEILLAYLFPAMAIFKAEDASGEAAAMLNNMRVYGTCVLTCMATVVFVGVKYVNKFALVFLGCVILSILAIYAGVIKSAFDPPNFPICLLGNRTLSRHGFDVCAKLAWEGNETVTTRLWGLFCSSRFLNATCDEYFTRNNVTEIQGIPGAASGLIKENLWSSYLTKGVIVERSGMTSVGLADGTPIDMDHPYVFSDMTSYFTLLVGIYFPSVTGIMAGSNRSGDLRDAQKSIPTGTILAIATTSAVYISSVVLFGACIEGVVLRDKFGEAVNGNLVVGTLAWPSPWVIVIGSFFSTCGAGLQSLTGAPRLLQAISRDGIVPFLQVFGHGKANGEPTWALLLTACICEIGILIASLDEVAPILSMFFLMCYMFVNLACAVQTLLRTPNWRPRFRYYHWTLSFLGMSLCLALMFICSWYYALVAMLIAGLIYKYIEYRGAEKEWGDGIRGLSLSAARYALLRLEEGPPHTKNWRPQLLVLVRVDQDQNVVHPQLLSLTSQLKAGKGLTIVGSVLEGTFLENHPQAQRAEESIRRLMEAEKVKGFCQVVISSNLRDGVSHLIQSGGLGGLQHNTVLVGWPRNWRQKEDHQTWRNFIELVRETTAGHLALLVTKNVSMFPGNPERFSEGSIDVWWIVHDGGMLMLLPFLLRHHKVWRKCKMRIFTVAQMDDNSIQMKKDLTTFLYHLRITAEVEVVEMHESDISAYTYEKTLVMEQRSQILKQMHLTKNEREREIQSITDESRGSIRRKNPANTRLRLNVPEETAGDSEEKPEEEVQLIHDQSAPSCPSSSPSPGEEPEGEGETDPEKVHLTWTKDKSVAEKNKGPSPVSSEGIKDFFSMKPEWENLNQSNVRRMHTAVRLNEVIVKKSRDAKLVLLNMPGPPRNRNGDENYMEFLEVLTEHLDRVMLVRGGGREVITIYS
An asterisk follows results filed as active.

For COc1ccccc1NC(=O)CN1CC(=O)Nc2ccccc21 the results were STAT3 act 134*, HSV replic up inactive, STAT3 inh -34, STAT1 act 86, STAT1 blocker 15 and KCC2 mod -0.88.
`CC(=O)n1cc([C@H]2C=C(C(=O)NCc3ccccc3)O[C@@H](OCc3ccc(CO)cc3)C2)c2ccccc21` gave HSV replic up inactive, STAT1 act 94, STAT1 blocker 7 and KCC2 mod -2.8*.
For CCNS(=O)(=O)c1ccc(NC(=O)c2ccc(Cn3cc([N+](=O)[O-])cn3)o2)cc1 the results were STAT3 act 102, HSV replic up inactive, STAT3 inh 2, STAT1 act 101, STAT1 blocker -3 and KCC2 mod -1.
`O=C(Nc1nccs1)C(=O)c1c[nH]c2ccccc12` gave STAT3 act 136*, HSV replic up inactive, STAT3 inh -33, STAT1 act 133*, STAT1 blocker -36 and KCC2 mod 0.27.
CC(=O)OCC1OC(Nc2cccc(C)c2)C(OC(C)=O)C(OC(C)=O)C1OC(C)=O (stereo unspecified) was read as STAT3 act 102, HSV replic up inactive, STAT3 inh -4, STAT1 act 110, STAT1 blocker -11 and KCC2 mod 0.065.
For Cc1cccc(Nc2nn3c(=O)c4ccccc4nc3s2)c1 the results were STAT3 act 102, HSV replic up inactive, STAT3 inh 0, STAT1 act 132*, STAT1 blocker -35 and KCC2 mod 1.4.
O=C(O)c1n[nH]c2ccccc12 was read as STAT3 act 109, HSV replic up inactive, STAT3 inh -8, STAT1 act 95, STAT1 blocker 5 and KCC2 mod -0.55.
For O=C(NCc1ccco1)c1ccc2c(c1)C(=O)c1ccccc1-2 the results were STAT3 act 95, HSV replic up inactive, STAT3 inh 8, STAT1 act 133*, STAT1 blocker -19 and KCC2 mod -0.31.
CCc1sc(C(=O)N2CCc3ccccc32)cc1C was read as STAT3 act 84, HSV replic up inactive, STAT3 inh 23, STAT1 act 134*, STAT1 blocker -36 and KCC2 mod -3.3.
`Oc1ccc(-c2csc(Nc3ncccn3)n2)cc1` gave STAT3 act 83, HSV replic up inactive, STAT3 inh 24, STAT1 act 146*, STAT1 blocker -49 and KCC2 mod 0.075.
For COc1ccc(Nc2nc(N3CCCCC3)nc(N3CCCCC3)n2)c(OC)c1 the results were HSV replic up inactive.
For O=C(NC1CCCCC1)c1cc(C(=O)c2ccccc2Br)c[nH]1 the results were STAT3 act 89, HSV replic up inactive, STAT3 inh 16, STAT1 act 101 and STAT1 blocker -2.
CCOC(=O)CSc1cc(CSc2ccccc2)nc(-c2ccccc2)n1 was read as STAT3 act 92, HSV replic up inactive, STAT3 inh 15, STAT1 act 99 and STAT1 blocker 1.
For CCOc1ccc(CN2CCN(Cc3cccn3-c3ncccn3)CC2CCO)cc1 (stereo unspecified) the results were STAT3 act 99, HSV replic up inactive, STAT3 inh 5, STAT1 act 108 and STAT1 blocker -11.
Screening CCCCCCN1C=CC(=C2C(=O)c3ccccc3C2=O)C=C1 returned STAT3 act 16, HSV replic up inactive, STAT3 inh 100*, STAT1 act 24, STAT1 blocker 81* and KCC2 mod -0.37.
For COc1ccc(C(=O)/C=C2\Sc3ccccc3N2C)cc1 the results were STAT3 act 115, HSV replic up inactive, STAT3 inh -15, STAT1 act 132*, STAT1 blocker -33 and KCC2 mod -3.
`COCCn1c(SCC(=O)Nc2nnc(C)s2)nnc1-c1ccco1` gave STAT3 act 93, HSV replic up inactive, STAT3 inh 11, STAT1 act 97, STAT1 blocker 1 and KCC2 mod 0.1.
For S=c1c2c(nc3nc[nH]n13)CCC2 the results were HSV replic up inactive and KCC2 mod -0.16.
For CCC(CC)c1nnc(NC(=O)c2ccc3ccccc3n2)s1 the results were STAT3 act 152*, HSV replic up inactive, STAT3 inh -60, STAT1 act 152*, STAT1 blocker -57 and KCC2 mod 16*.
O=C1NC(=S)/C(=C\c2ccc(-c3ccccc3Cl)o2)S1 was read as STAT3 act 104, STAT3 inh -2, STAT1 act 100, STAT1 blocker 0 and KCC2 mod 25*.
Screening COc1ccc(N/C=C2\CCc3ccccc3C2=O)cc1 returned STAT3 act 25, HSV replic up inactive, STAT3 inh 90*, STAT1 act 28, STAT1 blocker 76* and KCC2 mod -2.
Screening CCc1ccc(C(=O)NC2CCCCC2)s1 returned STAT3 act 94, HSV replic up inactive, STAT3 inh 12, STAT1 act 141*, STAT1 blocker -42 and KCC2 mod -0.38.
`CCCNC(=O)c1ccccc1NC(=O)CN(c1ccccc1)S(=O)(=O)N(C)C` gave STAT3 act 98, HSV replic up inactive, STAT3 inh 8, STAT1 act 94 and STAT1 blocker 5.
COCCn1c(C)cc(C2=NNC(=Nc3ccccc3)SC2)c1C was read as STAT3 act 77, HSV replic up inactive, STAT3 inh 30, STAT1 act 143*, STAT1 blocker -47 and KCC2 mod -0.36.
Screening Cc1cc(NC(=O)c2ccc(-c3ccccc3F)o2)no1 returned STAT3 act 99, HSV replic up inactive, STAT3 inh 5, STAT1 act 144*, STAT1 blocker -50 and KCC2 mod -2.
For CC(C)CC(C(=O)N1CCc2ccccc2C1)N1C(=O)c2ccccc2C1=O (stereo unspecified) the results were STAT3 act 134*, HSV replic up inactive, STAT3 inh -36, STAT1 act 91, STAT1 blocker 9 and KCC2 mod -2.1.
For CC(C)c1ccc(NC(=O)c2cc(Br)ccc2Br)cc1 the results were STAT3 act 97, HSV replic up inactive, STAT3 inh 8, STAT1 act 105, STAT1 blocker -6 and KCC2 mod -0.77.
Screening COC(=O)C1(CCSC)NC(c2ccco2)C2C(=O)N(C)C(=O)C21 (stereo unspecified) returned STAT3 act 104, HSV replic up inactive, STAT3 inh -1, STAT1 act 104, STAT1 blocker -4 and KCC2 mod -0.047.
Cc1ccc2c(c1)c1ncnc(N3CCOCC3)c1n2C was read as STAT3 act 105, STAT3 inh 0, STAT1 act 92, STAT1 blocker 9 and KCC2 mod -1.1.
Screening O=C(Nc1ccccc1N1CCCCC1)c1ccccc1F returned STAT3 act 96, HSV replic up inactive, STAT3 inh 12, STAT1 act 107 and STAT1 blocker -7.
